# Compound activity: PubChem BioAssay, several laboratories
# EP2 modulator: EP2 receptor modulators, cAMP readout, primary screen, cell-based, HTRF cAMP, PGE2 stimulation; hit rate 0.83% among 260,000; induction, % at 25 µM; Prostaglandin E2 receptor EP2 subtype (Homo sapiens), P43116; EP2-expressing cells, cAMP HTRF FRET, PGE2 co-stimulation;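 active = compounds whose cAMP rise, as percent of the full-agonist control response, exceeds 60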;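 also: rat C6 glioma line stably carrying human EP2 under a CMV promoter; the protocol text gives 20 µM as final concentration; 100% = response of wells given 1 µM PGE2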
# Target sequence (P43116 whole entry, looked up): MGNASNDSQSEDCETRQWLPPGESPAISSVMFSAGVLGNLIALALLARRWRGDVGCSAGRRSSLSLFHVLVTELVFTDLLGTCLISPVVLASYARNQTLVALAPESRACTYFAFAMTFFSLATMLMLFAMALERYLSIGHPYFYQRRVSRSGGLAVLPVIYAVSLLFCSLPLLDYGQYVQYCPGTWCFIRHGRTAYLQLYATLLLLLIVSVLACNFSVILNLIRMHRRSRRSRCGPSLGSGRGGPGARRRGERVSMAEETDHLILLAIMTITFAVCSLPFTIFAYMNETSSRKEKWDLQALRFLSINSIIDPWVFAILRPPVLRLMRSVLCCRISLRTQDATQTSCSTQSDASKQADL
# T cell modulator: modulators of CD8 T cell-vesicle binding, primary screen, mouse 2C CD8+ T cells, flow cytometry | 2C CD8+ T cell-vesicle binding; active compounds read low | response (vesicle binding), % at 7 µM | hit rate 0.068% among 330,000;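 active = response, share of CD8 T cells binding vesicles, and their 90th percentile fluorescence all below set limits, cut at about 80% in these data, passing the limit was not always enough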;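 also: values below 100% mean blocked vesicle binding to the CD8+ T cells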
#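 Incubation: binding step 1.5 h, 37 °C, antibody labelling 20 min, ice; system: murine 2C transgenic CD8+ T lymphocytes; technique: cytometric PE anti-B7-1 and Alexa647 anti-CD8 signals after 1% paraformaldehyde fixation; also added: QL9-charged Drosophila Ld/ICAM-1/B7-1 vesicles; control set: naked versus QL9-loaded vesicles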
# MC4R barr agon: MC4R agonists recruiting beta-arrestin, primary screen, cell-based, luminescence, agonist arm of biased-ligand search | AID 540308, 2011 | activation, % at 8.9 µM | U2OS MC4R beta-arrestin complementation; percent of melanotan II response, DMSO zero | hit rate 0.98% among 360,000;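 active = activation above a per-plate cutoff, the mean activation of sample wells on that plate plus 3 SD, cut at about 8% in these data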
# MC4R antagonist: MC4R antagonists of cAMP signaling, primary screen, cell-based, TR-FRET, antagonist arm of biased-ligand search. Melanocortin receptor 4 (Homo sapiens), P32245. MC4R-expressing cells, MTII-stimulated cAMP, LANCE TR-FRET. inhibition, % at 6.5 µM. hit rate 0.48% among 360,000;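 active = inhibition above its plate's cutoff, the mean of tested wells on that plate plus 3 SD, cut at about 29% in these data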;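 also: 0% = Melanotan II alone and 100% = Melanotan II plus saturating MCL0020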
#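 Assay system: U2OS cells stably expressing human melanocortin 4 receptor (MC4R) / Dosing: 6.5 µM / Timing: compound 30 min, challenge 1 h, detection 1 h / Measured by: Eu-cAMP/anti-cAMP TR-FRET, emission 671 nm / Replicates: singlicate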
# Exocytosis inh: LAMP-1 surface exposure blockers, TALL-104 cells – cell-based, flow cytometry, MLPCN library, primary screen; TALL-104 LAMP-1 surface exposure; cells stimulated with thapsigargin and PMA; inhibition, % at 10 µM; hit rate 0.66% among 360,000;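 active = inhibition above about 55%, limit read from the data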
# PGE2 EP2 inh: human EP2 receptor antagonists, primary screen, TR-FRET cAMP, C6 glioma cells. Prostaglandin E2 receptor EP2 subtype (Homo sapiens), P43116. C6 glioma cells expressing human EP2; cells stimulated with saturating PGE2. inhibition, % at 25 µM. hit rate 0.52% among 260,000. AID 1422, 2008;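 active = percent inhibition above 40 after rounding to a whole number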;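 also: rat C6 glioma host cells with rolipram phosphodiesterase inhibitor present; the protocol text gives 20 µM as final concentration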
# Exocytosis CP01: inhibitors of lytic granule exocytosis, confirmation, TALL-104 cells, flow cytometry, Cherry Pick01; LAMP-1 externalization; stimulated with PMA plus thapsigargin; AID 651954, 2012; hit rate 11% among 1,500; inhibition, % at 10 µM; shares compounds with Exocytosis inh; in the data active = inhibition above about 60%;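 also: 0% = stimulated vehicle wells and 100% = unstimulated wells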
# * marks the source's active call; other numbers are inactive results; i = inactive; x = no result shown. Only some compounds are listed: those with a hit (about 2.6% of all), similar ones and a draw of the others.
SMILES,EP2 modulator,T cell modulator,MC4R barr agon,MC4R antagonist,Exocytosis inh,PGE2 EP2 inh,Exocytosis CP01
CN(CCCC1CCCC1)C(=O)c1cc(COc2ccc(F)c(F)c2)on1,x,359,3,-4,68*,x,-11
C=C(C)CNC(=S)N1CCNC(=O)C1CC(=O)OC (stereo not drawn),2,255,-2,5,-1,1,x
CN(C)c1ccc(C(C(=O)NCC2CCCO2)N(C(=O)c2snc(C(N)=O)c2N)c2ccc3c(c2)OCO3)cc1 (stereo not drawn),x,254,0,17,72*,x,-6
NC(=O)CC(NC(=O)c1cccc(Br)c1)c1ccc(N2CCN(c3ccccn3)CC2)c([N+](=O)[O-])c1 (stereo not drawn),x,i,-1,6,-8,x,x
CCCS(=O)(=O)N1CCCC(C(=O)NCCCN(C)Cc2ccccc2)C1 (stereo not drawn),x,178,1,-1,1,15,x
CC1(C(=O)NCc2ccccc2)CN(S(C)(=O)=O)CC(=O)N1CCc1ccccc1F (stereo not drawn),x,x,x,x,-2,x,x
CC1CC(C)CN(C(=O)c2ccc(-c3ccc([N+](=O)[O-])cc3)o2)C1 (stereo not drawn),x,182,-2,17,74*,x,-12
CN(C)CCC(=O)N1c2ccccc2Sc2ccc(C(F)(F)F)cc21,x,245,-1,5,67*,x,-13
CCc1ccc2nc(N(CCCN(C)C)C(=O)c3ccc(S(=O)(=O)N4CCc5ccccc5C4)cc3)sc2c1,x,0,20*,-8,77*,x,87*
COc1cccc(CNCCc2c[nH]c3ccccc23)c1OCc1ccccc1,-10,298,7,8,65*,11,28
CCc1cccc(CC)c1NC(=O)COC(=O)c1cccc(S(=O)(=O)N2CCc3ccccc3C2)c1,21,211,0,20,2,2,x
O=C(O)c1cccc2c1C(=O)c1ccc(N3CCCC3)cc1S2(=O)=O,x,256,-1,0,18,x,x
O=C(COC(=O)c1cc(F)c(F)cc1Cl)NC1CCCCCC1,x,x,4,16,-10,x,x
CCOC(=O)c1nnc(-c2ccccc2)nc1Sc1ccccc1Cl,51,475,-4,2,102*,9,76*
COCCSc1nnc(NS(=O)(=O)c2ccccc2)s1,25,94,-3,6,-5,4,x
COC1=CC(=O)c2c(ccc3ncnc(N)c23)C1=O,x,x,-3,-33,88*,x,14
CC1(C)Cc2c(sc3c2c(=N)n(Cc2ccco2)c(=O)n3Cc2ccccc2)CO1,59,467,1,17,-1,5,x
CCc1c(C)c(C#N)c2nc3ccccc3n2c1Nc1c(C)n(C)n(-c2ccccc2)c1=O,3,521,-2,9,64*,6,-16
CC(=O)N1CCSc2ccc(S(=O)(=O)NCCc3ccc(C)cc3)cc21,x,281,-1,3,62*,x,-10
O=C(Nc1ccc2oc(-c3ccccc3F)nc2c1)c1ccc2c(c1)OCCO2,-38,653,4,-4,85*,16,45
Cc1cc(NCCO)nc(N2CCOCC2)n1,19,371,-1,9,0,9,x
COC(=O)c1sccc1NC(=S)Nc1cccc(F)c1,-5,238,0,12,-6,12,x
CCCC(=O)Nc1ccc(S(=O)(=O)Nc2nccs2)cc1,x,458,2,9,14,x,x
FC(F)(F)c1nnc(-c2ccccc2)nc1Oc1ccccc1,49,475,-1,4,0,3,x
CCCOC(=O)Cn1c(=O)c2cc3c(=O)n(CC(=O)OCCC)c(=O)c3cc2c1=O,25,x,0,-2,1,0,x
